# In ChEMBL document CHEMBL1909541, “Hantzsch reaction: synthesis and characterization of some new 1,4-dihydropyridine derivatives as potent antimicrobial and antioxidant agents” (Eur J Med Chem, 2011):
# Tests used:
# Candida albicans [1] = assay: Antifungal activity against Candida albicans MTCC 3017 at 1 mg/mL after 72 hrs by agar-well diffusion method; format: functional; conditions: MTCC 3017, 72 h, read-out: DIZ
# Outline: (§1)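 Fungal spore suspensions made in normal saline were spread onto agar adjusted to pH 5.7, then dried 1 h at 37 °C. Wells were cut and loaded with test compounds in DMSO at different concentrations, with a DMSO control. Plates run in triplicate at 25 °C for 72 h. Read-out was inhibition zone diameter.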
# Pseudomonas aeruginosa [2] = assay: Antibacterial activity against Pseudomonas aeruginosa ATCC 27853 at 0.5 mg/mL after 24 hrs by agar-well diffusion method; format: functional; conditions: ATCC 27853, 24 h, read-out: IZ
# Outline: (§2)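 Well diffusion on Mueller-Hinton agar seeded with 24 h old cultures. Test compounds dissolved in DMSO at 1, 0.5 and 0.25 mg/mL. 6 mm wells were punched with a sterile cork borer, test solutions added, and plates incubated 24 h at 37 °C.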
# Escherichia coli [3] = assay: Antibacterial activity against Escherichia coli ATCC 25922 at 0.5 mg/mL after 24 hrs by agar-well diffusion method; format: functional; conditions: ATCC 25922, 24 h, read-out: IZ; outline: as §2
# Candida albicans [4] = assay: Antifungal activity against Candida albicans MTCC 3017 at 0.5 mg/mL after 72 hrs by agar-well diffusion method; format: functional; conditions: MTCC 3017, 72 h, read-out: DIZ; outline: as §1
# Escherichia coli [5] = assay: Antibacterial activity against Escherichia coli ATCC 25922 at 0.25 mg/mL after 24 hrs by agar-well diffusion method; format: functional; conditions: ATCC 25922, 24 h, read-out: IZ; outline: as §2
# Aspergillus flavus [6] = assay: Antifungal activity against Aspergillus flavus MTCC 3306 at 1 mg/mL after 72 hrs by agar-well diffusion method; format: functional; conditions: MTCC 3306, 72 h, read-out: DIZ; outline: as §1
# Candida albicans [7] = assay: Antifungal activity against Candida albicans MTCC 3017 at 0.25 mg/mL after 72 hrs by agar-well diffusion method; format: functional; conditions: MTCC 3017, 72 h, read-out: DIZ; outline: as §1
# Escherichia coli [8] = assay: Antibacterial activity against Escherichia coli ATCC 25922 at 1 mg/mL after 24 hrs by agar-well diffusion method; format: functional; conditions: ATCC 25922, 24 h, read-out: IZ; outline: as §2
# Staphylococcus aureus [9] = assay: Antibacterial activity against Staphylococcus aureus ATCC 25923 at 0.5 mg/mL after 24 hrs by agar-well diffusion method; format: functional; conditions: ATCC 25923, 24 h, read-out: IZ; outline: as §2
# Mus musculus [10] = assay: Acute toxicity in Swiss albino mouse assessed as behavioral changes up to 3000 mg/kg, po in single dose measured up to 24 hrs; format: organism-based; set-up: dose 3000 mg/kg, route oral; conditions: in vivo
# Outline: (§3)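 Single oral dose per OECD acute oral toxicity guidelines, 250 to 3000 mg/kg, given as a fine suspension in double distilled water with Tween 80. Toxic symptoms and behavioral changes observed continuously for 4 h, then at 8, 12 and 24 h; deaths recorded.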
# Aspergillus flavus [11] = assay: Antifungal activity against Aspergillus flavus MTCC 3306 at 0.5 mg/mL after 72 hrs by agar-well diffusion method; format: functional; conditions: MTCC 3306, 72 h, read-out: DIZ; outline: as §1
# Mus musculus [12] = assay: Acute toxicity in Swiss albino mouse assessed as mortality up to 3000 mg/kg, po in single dose measured up to 24 hrs; format: organism-based; set-up: dose 3000 mg/kg, route oral; conditions: in vivo; outline: as §3
# [13] = Antifungal activity against Chrysosporium keratinophilum MTCC 2827 at 0.25 mg/mL after 72 hrs by agar-well diffusion method; format: functional; outline: as §1
# [14] = Antifungal activity against Chrysosporium keratinophilum MTCC 2827 at 1 mg/mL after 72 hrs by agar-well diffusion method; format: functional; outline: as §1
# Aspergillus flavus [15] = assay: Antifungal activity against Aspergillus flavus MTCC 3306 at 0.25 mg/mL after 72 hrs by agar-well diffusion method; format: functional; conditions: MTCC 3306, 72 h, read-out: DIZ; outline: as §1
# Pseudomonas aeruginosa [16] = assay: Antibacterial activity against Pseudomonas aeruginosa ATCC 27853 at 0.25 mg/mL after 24 hrs by agar-well diffusion method; format: functional; conditions: ATCC 27853, 24 h, read-out: IZ; outline: as §2
# [17] = Antifungal activity against Chrysosporium keratinophilum MTCC 2827 at 0.5 mg/mL after 72 hrs by agar-well diffusion method; format: functional; outline: as §1
# Staphylococcus aureus [18] = assay: Antibacterial activity against Staphylococcus aureus ATCC 25923 at 1 mg/mL after 24 hrs by agar-well diffusion method; format: functional; conditions: ATCC 25923, 24 h, read-out: IZ; outline: as §2
# Pseudomonas aeruginosa [19] = assay: Antibacterial activity against Pseudomonas aeruginosa ATCC 27853 at 1 mg/mL after 24 hrs by agar-well diffusion method; format: functional; conditions: ATCC 27853, 24 h, read-out: IZ; outline: as §2
# [20] = tested on: Radical scavenging activity; assay: Antioxidant activity assessed as DPPH free radical scavenging activity at 100 uM after 30 mins; format: functional
# Outline: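 Sample brought to 1 mL with MeOH and mixed with 3 mL fresh 0.1 mM DPPH. Kept 30 min in the dark, then absorbance read at 517 nm. A DPPH control without sample was included. Scavenging (%) = [(Abs control − Abs sample)/Abs control] × 100.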
# Staphylococcus aureus [21] = assay: Antibacterial activity against Staphylococcus aureus ATCC 25923 at 0.25 mg/mL after 24 hrs by agar-well diffusion method; format: functional; conditions: ATCC 25923, 24 h, read-out: IZ; outline: as §2
# Mus musculus [22] = assay: Acute toxicity in Swiss albino mouse assessed as behavioral changes at >2000 mg/kg, po in single dose measured up to 24 hrs; format: organism-based; conditions: in vivo; outline: as §3
# Mus musculus [23] = assay: Acute toxicity in Swiss albino mouse assessed as mortality at >2000 mg/kg, po in single dose measured up to 24 hrs; format: organism-based; conditions: in vivo; outline: as §3
Compound,zone of inhibition at 1000 µg/mL (Candida albicans [1]) [mm],zone of inhibition at 500 µg/mL (Pseudomonas aeruginosa [2]) [mm],zone of inhibition at 500 µg/mL (Escherichia coli [3]) [mm],zone of inhibition at 500 µg/mL (Candida albicans [4]) [mm],zone of inhibition at 250 µg/mL (Escherichia coli [5]) [mm],zone of inhibition at 1000 µg/mL (Aspergillus flavus [6]) [mm],zone of inhibition at 250 µg/mL (Candida albicans [7]) [mm],zone of inhibition at 1000 µg/mL (Escherichia coli [8]) [mm],zone of inhibition at 500 µg/mL (Staphylococcus aureus [9]) [mm],Activity (Mus musculus [10]),zone of inhibition at 500 µg/mL (Aspergillus flavus [11]) [mm],inhibition zone (IZ) [13] [mm],inhibition zone (IZ) [14] [mm],zone of inhibition at 250 µg/mL (Aspergillus flavus [15]) [mm],zone of inhibition at 250 µg/mL (Pseudomonas aeruginosa [16]) [mm],inhibition zone (IZ) [17] [mm],zone of inhibition at 1000 µg/mL (Staphylococcus aureus [18]) [mm],zone of inhibition at 1000 µg/mL (Pseudomonas aeruginosa [19]) [mm],Activity [20] [%],zone of inhibition at 250 µg/mL (Staphylococcus aureus [21]) [mm],other results
CCOC(=O)C1=C(C)NC(C)=C(C(=O)OCC)C1c1c[nH]nc1-c1ccc(-c2ccccc2)cc1,6,13,10,4,7,5,2,13,12,Non-toxic,2,0,3,1,11,0,16,17,65.3,10,Activity (Mus musculus [12]): Non-toxic
CCOC(=O)C1=C(C)NC(C)=C(C(=O)OCC)C1c1c[nH]nc1-c1ccc(SC)cc1,0,11,12,0,9,0,0,17,12,Non-toxic,0,0,0,0,8,0,16,14,61.1,10,Activity (Mus musculus [12]): Non-toxic
CCOC(=O)C1=C(C)NC(C)=C(C(=O)OCC)C1c1c[nH]nc1-c1ccc(Cl)cc1,4,13,12,2,10,2,0,17,10,–,0,0,3,0,10,0,15,16,62.3,8,Activity (Mus musculus [22]): Toxic; Activity (Mus musculus [23]): Toxic
COC(=O)C1=C(C)NC(C)=C(C(=O)OC)C1c1c[nH]nc1-c1ccc(Cl)cc1Cl,3,4,3,0,2,3,0,6,3,–,2,0,5,0,2,1,6,8,35.2,2,–
CCOC(=O)C1=C(C)NC(C)=C(C(=O)OCC)C1c1c[nH]nc1-c1ccc(Cl)cc1Cl,4,9,4,1,2,3,1,6,7,–,2,1,4,2,7,2,11,12,29.2,5,–
COC(=O)C1=C(C)NC(C)=C(C(=O)OC)C1c1c[nH]nc1-c1ccc(Cl)cc1,3,7,8,1,5,6,0,10,6,–,3,2,5,1,4,4,8,9,29.4,3,–
